Measured values taken from ChEMBL document CHEMBL2086296, “Synthesis of novel quinoline-2-one based chalcones of potential anti-tumor activity” (Eur J Med Chem, 2012).

How the values were obtained:
[1] = tested on: SF-295; assay: Cytotoxicity against human SF295 cells after 24 hrs by SRB assay; assay type: functional; details: SF-295, 24 h
How it was run: (§1)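 NCI 60-line screen. Cells in RPMI 1640 with 5% FBS and 2 mM L-glutamine, seeded at 5,000–40,000 cells/well by doubling time, then incubated 24 h at 37 °C, 5% CO2 before dosing. Time-zero plates fixed with TCA at drug addition. DMSO stocks diluted in medium with gentamicin to five concentrations, […]. Protein read by SRB staining. GI50, TGI and LC50 derived relative to control and time-zero.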

[2] = tested on: 786-0; assay: Cytotoxicity against human 786-0 cells after 24 hrs by SRB assay; assay type: functional; details: 786-0, 24 h; how it was run: as §1
[3] = tested on: COLO 205; assay: Cytotoxicity against human COLO205 cells after 24 hrs by SRB assay; assay type: cell-based; details: colo 205, 24 h
How it was run: (§2)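 NCI 60-cell screen. Cells grown in RPMI 1640 with 5% FBS and 2 mM L-glutamine, seeded at 5,000–40,000 cells/well, preincubated 24 h at 37 °C in 5% CO2. Drug stock in DMSO, diluted in medium with gentamicin; five final concentrations, 100, 10, 1.0, 0.1 and […]. Time-zero plates were TCA-fixed. Protein read by SRB staining; GI50, TGI and LC50 taken relative to time-zero.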

[4] = tested on: KM12; assay: (§3) Cytotoxicity against human KM12 cells after 24 hrs by SRB assay; assay type: cell-based; details: km12, 24 h; how it was run: as §2
[5] = tested on: RXF 393; assay: Cytotoxicity against human RXF393 cells after 24 hrs by SRB assay; assay type: functional; details: RXF 393, 24 h; how it was run: as §1
[6] = tested on: SNB-19; assay: Cytotoxicity against human SNB19 cells after 24 hrs by SRB assay; assay type: functional; details: SNB-19, 24 h
How it was run: (§4)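 NCI 60-cell screen. Cells are grown in RPMI 1640 with 5% FBS and 2 mM L-glutamine and seeded at 5,000–40,000 cells/well according to doubling time. They are preincubated 24 h at 37 °C in 5% CO2, and Tz plates are TCA-fixed at drug addition. Drug stock is in DMSO, diluted in medium with gentamicin, and tested at five concentrations (100, 10, 1.0, 0.1, […]). Protein is read by SRB staining. GI50, TGI and LC50 are derived relative to time-zero and control wells.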

[7] = tested on: SW-620; assay: Cytotoxicity against human SW620 cells after 24 hrs by SRB assay; assay type: functional; details: SW-620, 24 h; how it was run: as §4
[8] = tested on: U-251; assay: Cytotoxicity against human U251 cells after 24 hrs by SRB assay; assay type: cell-based; details: u-251, 24 h
How it was run: (§5)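 NCI 60-cell-line screen: cells grown in RPMI 1640 with 5% FBS and 2 mM L-glutamine, seeded at 5,000–40,000 cells/well by doubling time, and preincubated 24 h at 37 °C in 5% CO2. Time-zero plates were TCA-fixed. DMSO stocks were diluted in medium with gentamicin to five concentrations (100, 10, 1.0, 0.1, […]). Protein was read by SRB, and GI50, TGI and LC50 were derived against time-zero.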

[9] = tested on: NCI-H23; assay: Cytotoxicity against human NCI-H23 cells after 24 hrs by SRB assay; assay type: functional; details: NCI-H23, 24 h; how it was run: as §1
[10] = tested on: MCF7; assay: Cytotoxicity against human MCF7 cells after 24 hrs by SRB assay; assay type: cell-based; details: mcf7, 24 h; how it was run: as §2
[11] = tested on: SK-MEL-2; assay: Cytotoxicity against human SK-MEL-2 cells after 24 hrs by SRB assay; assay type: cell-based; details: sk-mel-2, 24 h; how it was run: as §2
[12] = tested on: HCT-15; assay: Cytotoxicity against human HCT15 cells after 24 hrs by SRB assay; assay type: cell-based; details: hct-15, 24 h; how it was run: as §2
[13] = tested on: ACHN; assay: Cytotoxicity against human ACHN cells after 24 hrs by SRB assay; assay type: functional; how it was run: as §1
[14] = tested on: CCRF-CEM; assay: Cytotoxicity against human CCRF-CEM cells after 24 hrs by SRB assay; assay type: functional; how it was run: as §1
[15] = tested on: NCI-H226; assay: Cytotoxicity against human NCI-H226 cells after 24 hrs by SRB assay; assay type: cell-based; details: nci-h226, 24 h; how it was run: as §2
[16] = tested on: SR; assay: Cytotoxicity against human SR cells after 24 hrs by SRB assay; assay type: cell-based; how it was run: as §5
[17] = tested on: T47D; assay: (§6) Cytotoxicity against human T47D cells after 24 hrs by SRB assay; assay type: functional; how it was run: as §4
[18] = tested on: DU-145; assay: Cytotoxicity against human DU145 cells after 24 hrs by SRB assay; assay type: cell-based; details: du-145, 24 h; how it was run: as §2
[19] = tested on: HL-60; assay: Cytotoxicity against human HL60 cells after 24 hrs by SRB assay; assay type: functional; details: HL-60, 24 h; how it was run: as §1
[20] = tested on: SK-OV-3; assay: (§7) Cytotoxicity against human SKOV3 cells after 24 hrs by SRB assay; assay type: functional; details: SK-OV-3, 24 h; how it was run: as §1
[21] = tested on: HOP-62; assay: Cytotoxicity against human HOP62 cells after 24 hrs by SRB assay; assay type: cell-based; details: hop-62, 24 h; how it was run: as §2
[22] = tested on: M14; assay: (§8) Cytotoxicity against human M14 cells after 24 hrs by SRB assay; assay type: functional; details: M14, 24 h; how it was run: as §1
[23] = tested on: MDA-MB-468; assay: Cytotoxicity against human MDA-MB-468 cells after 24 hrs by SRB assay; assay type: cell-based; details: mda-mb-468, 24 h; how it was run: as §2
[24] = tested on: SK-MEL-28; assay: (§9) Cytotoxicity against human SK-MEL-28 cells after 24 hrs by SRB assay; assay type: functional; details: SK-MEL-28, 24 h; how it was run: as §1
[25] = tested on: KM12; assay: as §3; assay type: functional; details: KM12, 24 h; how it was run: as §1
[26] = tested on: SF-268; assay: (§10) Cytotoxicity against human SF268 cells after 24 hrs by SRB assay; assay type: functional; details: SF-268, 24 h; how it was run: as §1
[27] = tested on: SK-MEL-28; assay: as §9; assay type: cell-based; details: sk-mel-28, 24 h; how it was run: as §2
[28] = tested on: SF-268; assay: as §10; assay type: cell-based; details: sf-268, 24 h; how it was run: as §2
[29] = tested on: OVCAR-3; assay: Cytotoxicity against human OVCAR3 cells after 24 hrs by SRB assay; assay type: cell-based; details: ovcar-3, 24 h; how it was run: as §2
[30] = tested on: TK-10; assay: Cytotoxicity against human TK10 cells after 24 hrs by SRB assay; assay type: functional; details: TK-10, 24 h; how it was run: as §4
[31] = tested on: CAKI-1; assay: Cytotoxicity against human CAKI-1 cells after 24 hrs by SRB assay; assay type: functional; details: CAKI-1, 24 h; how it was run: as §1
[32] = tested on: SK-OV-3; assay: as §7; assay type: cell-based; details: sk-ov-3, 24 h; how it was run: as §5
[33] = tested on: M14; assay: as §8; assay type: cell-based; details: m14, 24 h; how it was run: as §2
[34] = tested on: T47D; assay: as §6; assay type: cell-based; how it was run: as §5
[35] = tested on: UACC-257; assay: (§11) Cytotoxicity against human UACC257 cells after 24 hrs by SRB assay; assay type: cell-based; details: uacc-257, 24 h; how it was run: as §5
[36] = tested on: UACC-257; assay: as §11; assay type: functional; details: UACC-257, 24 h; how it was run: as §4
[37] = tested on: A549; assay: Cytotoxicity against human A549 cells after 24 hrs by SRB assay; assay type: functional; details: A549, 24 h; how it was run: as §1
[38] = tested on: MDA-MB-435; assay: Cytotoxicity against human MDA-MB-435 cells after 24 hrs by SRB assay; assay type: cell-based; details: mda-mb-435, 24 h; how it was run: as §2

O=C(/C=C/c1cc2ccccc2[nH]c1=O)/C=C/c1cc2ccccc2[nH]c1=O
GI50 [1]: 2.64 µM | GI50 [2]: 2.75 µM | TGI [2]: 6.82 µM | LC50 [3]: > 100 µM | LC50 [4]: 5.12 µM | GI50 [5]: 1.79 µM | TGI [5]: 3.73 µM | GI50 [6]: 5.12 µM | TGI [6]: > 100 µM | GI50 [7]: 1 µM | TGI [7]: 3.92 µM | LC50 [8]: > 100 µM | GI50 [9]: 2.42 µM | TGI [9]: 87.7 µM | LC50 [10]: > 100 µM | LC50 [11]: > 100 µM | LC50 [12]: > 100 µM | GI50 [13]: 2.49 µM | TGI [13]: > 100 µM | GI50 [14]: 0.697 µM | TGI [14]: > 100 µM | LC50 [15]: > 100 µM | LC50 [16]: > 100 µM | GI50 [17]: 3.27 µM | TGI [17]: > 100 µM | LC50 [18]: > 100 µM | GI50 [19]: 3.38 µM | TGI [19]: > 100 µM | GI50 [20]: 18.1 µM | TGI [20]: > 100 µM | LC50 [21]: > 100 µM | GI50 [22]: 0.393 µM | LC50 [23]: > 100 µM | GI50 [24]: 4.96 µM | TGI [24]: > 100 µM | GI50 [25]: 0.494 µM | TGI [25]: 1.83 µM | GI50 [26]: 3.75 µM | TGI [26]: > 100 µM | LC50 [27]: > 100 µM | LC50 [28]: > 100 µM | LC50 [29]: > 100 µM | GI50 [30]: 4.6 µM | TGI [30]: > 100 µM | GI50 [31]: 2.36 µM | TGI [31]: > 100 µM | LC50 [32]: > 100 µM | LC50 [33]: > 100 µM | LC50 [34]: > 100 µM | LC50 [35]: > 100 µM | GI50 [36]: 1.98 µM | TGI [36]: 4.79 µM | GI50 [37]: 0.764 µM

COc1ccc(C(=O)/C=C/c2cc3ccccc3[nH]c2=O)cc1
GI50 [1]: 3.98 µM | TGI [1]: 18.6 µM | GI50 [2]: 3.52 µM | TGI [2]: > 100 µM | LC50 [3]: 77.6 µM | LC50 [4]: 26.9 µM | GI50 [5]: 3.41 µM | TGI [5]: 8.53 µM | GI50 [6]: 4.2 µM | TGI [6]: 19.1 µM | GI50 [7]: 3.41 µM | TGI [7]: 8.89 µM | LC50 [8]: > 100 µM | GI50 [9]: 2.9 µM | TGI [9]: 14.9 µM | LC50 [10]: > 100 µM | LC50 [11]: > 100 µM | LC50 [12]: > 100 µM | GI50 [13]: 3.93 µM | TGI [13]: 16.7 µM | GI50 [14]: 4.04 µM | TGI [14]: > 100 µM | LC50 [15]: > 100 µM | LC50 [16]: > 100 µM | GI50 [17]: 3.55 µM | TGI [17]: > 100 µM | LC50 [18]: 35.8 µM | GI50 [19]: 3.36 µM | TGI [19]: > 100 µM | GI50 [20]: 4.44 µM | TGI [20]: > 100 µM | LC50 [21]: 59 µM | GI50 [22]: 4.06 µM | TGI [22]: 22.5 µM | LC50 [23]: 39.8 µM | GI50 [24]: 7.59 µM | TGI [24]: 30.6 µM | GI50 [25]: 2.85 µM | TGI [25]: 7.81 µM | GI50 [26]: 2.85 µM | TGI [26]: 9.77 µM | LC50 [27]: > 100 µM | LC50 [28]: 40.7 µM | LC50 [38]: 91.6 µM | LC50 [29]: 29.8 µM | GI50 [30]: 3.54 µM | TGI [30]: 55.8 µM | GI50 [31]: 1.78 µM | TGI [31]: 3.51 µM | LC50 [32]: > 100 µM | LC50 [33]: > 100 µM | LC50 [34]: > 100 µM | LC50 [35]: 65.5 µM | GI50 [36]: 4.9 µM | TGI [36]: 18 µM | GI50 [37]: 3.21 µM | TGI [37]: > 100 µM
